Assay outcomes: PubChem BioAssay, The Scripps Research Institute Molecular Screening Center
Sampled rows, rich in hits. Any-hit rate of the full collection: about 1.6%.
UHRF1 binding: blocks human UHRF1 binding to methylated DNA. Q96T88. UHRF1 binding to methylated oligo, TR-FRET. inhibition, % at 4.4 µM. hit rate 0.75% among 370,000. AID 687016; in the data active = inhibition above about 21%;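 note: UHRF1 SRA domain binding a hemimethylated CpG hairpin DNA probe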
MBD2 inh: blocks human MBD2 binding to methylated DNA | TR-FRET, MBD2 binding to methylated oligonucleotide | inhibition, % at 4.4 µM | hit rate 0.31% among 370,000; in the data active = inhibition above about 13%
Target sequence (Q9UBB5 whole entry, looked up): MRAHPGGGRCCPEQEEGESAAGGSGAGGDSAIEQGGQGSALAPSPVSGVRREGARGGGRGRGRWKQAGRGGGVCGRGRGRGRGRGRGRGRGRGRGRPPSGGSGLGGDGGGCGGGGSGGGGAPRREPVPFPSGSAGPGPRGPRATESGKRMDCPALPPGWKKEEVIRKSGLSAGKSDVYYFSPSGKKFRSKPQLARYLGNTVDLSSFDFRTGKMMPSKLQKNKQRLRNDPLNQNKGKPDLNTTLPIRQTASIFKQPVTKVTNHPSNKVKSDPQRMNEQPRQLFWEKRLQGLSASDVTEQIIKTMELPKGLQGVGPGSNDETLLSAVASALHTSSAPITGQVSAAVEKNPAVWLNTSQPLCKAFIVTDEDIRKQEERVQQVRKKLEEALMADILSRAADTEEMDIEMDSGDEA
LEDGF integ inh: blocks HIV-1 LEDGF/p75-dependent DNA integration | inhibition, % at 3.7 µM | TR-FRET IN-LEDGF/p75 DNA integration, Eu/Cy5 | AID 743269 | hit rate 0.64% among 370,000;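 active = inhibition above the screen-wide mean plus 3 SD, cut at about 13% in these data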;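 note: signal is the Cy5 over europium emission ratio at 671 and 618 nm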
TDP2 absorb: TDP2 (human) inhibition, absorbance primary screen | AID 720702 | hit rate 0.34% among 370,000 | inhibition, % at 12.8 µM | recombinant TDP2, T5PNP hydrolysis, p-nitrophenol absorbance 415 nm | O95551;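 active = inhibition above the mean of all tested compounds plus 3 SD, set per campaign, cut at about 25% in these data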
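Test system: human TDP2 enzyme; Input: 120 nM TDP2 per well; Buffer or medium: Mg2+-containing Tris-HCl buffer, pH 7.5; Reagent: 5 mM T5PNP; Dosing: 12.8 µM single point, 1% DMSO; Incubation: reaction 2 h, 37 °C; Detection: p-Nitrophenol epi absorbance; Read-out: % inhibition relative to enzyme-containing and enzyme-free wells; Replicates: single well per compound.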
IN multimer up: HIV-1 integrase multimerization activation, counter-screen | shares compounds with LEDGF integ inh | TR-FRET HIV-1 integrase multimerization, biochemical | activation, % at 7.7 µM | hit rate 17% among 2,000 | AID 1053131; in the data active = activation above about 8.9%
TRFRET interf: TR-FRET optical interference, LEDGF/p75 integration counter-screen | AID 1053135 | 2,000 tested, under 10 active | inhibition, % at 7.7 µM | shares compounds with LEDGF integ inh | TR-FRET optical interference counterscreen, HIV-1 IN multimerization;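 active = inhibition above the mean over all tested compounds plus 3 SD, which no compound reached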
IN-LEDGF confirm: LEDGF/p75-dependent HIV-1 integration inhibition, confirmation; TR-FRET LEDGF/p75-dependent HIV-1 integration, biochemical; inhibition, % at 3.7 µM; hit rate 36% among 2,000; shares compounds with LEDGF integ inh; in the data active = inhibition above about 14%
Hits are given with their value; – = inactive; · = no result given.

SMILES | UHRF1 binding | MBD2 inh | LEDGF integ inh | TDP2 absorb | IN multimer up | TRFRET interf | IN-LEDGF confirm
Cc1ccc(CN2CCCCC(NC(=O)c3cccc([N+](=O)[O-])c3)C2=O)cc1 (configuration not stated) | – | – | – | – | · | · | ·
O=C(O)c1cc(-c2ccc(/C=C3\NC(=O)N(c4ccc(Cl)cc4)C3=O)o2)ccc1Cl | 62.4 | – | 15.0 | – | – | – | 26.7
Cc1cc(NC(=O)c2ccc3c(c2)C(=O)N(C2CCCCC2)C3=O)no1 | – | – | – | – | · | · | ·
CCn1c(NC(=O)/C=C/c2ccc(F)cc2)nc2ccccc21 | – | – | 16 | – | – | – | –
NS(=O)(=O)c1ccc(N/N=C/c2ccc(O)c(O)c2O)c([N+](=O)[O-])c1 | – | – | 72.0 | – | 33.2 | – | 85.0
CCCCS(=O)(=O)N1CCCc2nc(C)c(C)cc21 | – | – | – | – | · | · | ·
CCC(C(=O)OCc1csc(CC(=O)Nc2ccccc2C)n1)c1ccccc1 (configuration not stated) | – | – | – | – | · | · | ·
CCCCNC(=O)C[C@H]1C[C@@]2(C(=O)OC)C(=C[C@H](C(C)C)O[C@@H]2C2CC2)N(Cc2ccco2)C1=O | – | – | – | – | · | · | ·
O=C(c1ccc(=O)oc1)N1CCOCC1 | 42.8 | – | 29.2 | – | – | – | 58.3
O=C(CSc1ncccn1)Nc1ncc(C(F)(F)F)cc1Cl | – | – | 82 | – | – | – | –
CN(C)c1ccc(O)c2c1CC1CC3C(N(C)C)C(=O)C(C(N)=O)=C(O)[C@@]3(O)C(=O)C1=C2O (some centres not stated) | – | – | 22.1 | – | 10.0 | – | –
COC(=O)C1=C(C)N(C)C(=O)/C1=C\c1cccs1 | – | – | – | – | · | · | ·
C[C@H]1CN([C@@H](C)CO)C(=O)CCCn2nncc2CO[C@@H]1CN(C)S(=O)(=O)c1ccc(Oc2ccccc2)nc1 | – | – | 26.2 | – | – | – | –
COc1ccc([C@H]2OC(=O)C[C@H]2C(=O)N2CCN(C(=O)C3CCCO3)CC2)cc1OC (some centres not stated) | – | – | – | – | · | · | ·
O=S1(=O)CC2c3ccccc3CN2CN1Cc1ccccc1 (configuration not stated) | – | – | – | – | · | · | ·
C[C@@H]1[C@H](O)[C@@H](C)/C=C/C=C/C=C/C=C/C=C/C=C/C=C/[C@H](OC2O[C@H](C)[C@@H](O)[C@H](N)[C@@H]2O)C[C@@H]2O[C@](O)(C[C@@H](O)C[C@@H](O)[C@H](O)CC[C@@H](O)C[C@@H](O)CC(=O)O[C@H]1C)C[C@H](O)[C@H]2C(=O)O (some centres not stated) | – | – | 31.9 | – | – | – | 77.8
Cc1ccc(-c2nc3ccc(Br)cn3c2CC(C)(C)C)cc1 | – | – | – | – | · | · | ·
COc1ccccc1C(=O)N1CCN(C(=O)[C@@H](Cc2ccccc2)NC(=O)[C@H]2O[C@@H](n3ccc(N)nc3=O)[C@H](O)[C@@H]2O)CC1 | – | – | – | – | · | · | ·
Cc1cccc(C)c1-n1nnnc1C1c2ccccc2OCC(=O)N1Cc1ccc(F)cc1 (configuration not stated) | – | – | – | – | · | · | ·
Cc1[nH]n(-c2ccccc2)c(=O)c1C(C[N+](=O)[O-])c1ccccc1Cl (configuration not stated) | – | – | – | – | · | · | ·
O=C(c1ccc(F)cc1)N1CCOCC1 | – | – | – | – | · | · | ·
CCOc1ccc(Cc2c(C)[nH]c3ccc(C(=O)O)cc3c2=S)cc1 | – | – | 14 | – | – | – | –
CCN(C[C@H]1N[C@@](CC)(C(=O)OC)[C@H]2C(=O)N(Cc3ccccc3)C(=O)[C@@H]12)C(=O)Nc1ccc(OC)cc1 | – | – | – | – | · | · | ·
O=C(NCCc1ccccc1)OCc1cn(Cc2cccc(F)c2F)nn1 | – | – | – | – | · | · | ·
Cc1ccc(CN2C(=O)C(CC(C)C)Nc3ncnc(N4CCN(c5ccccn5)CC4)c32)cc1 (configuration not stated) | – | – | 91 | – | – | – | –
SMILES | UHRF1 binding | MBD2 inh | LEDGF integ inh | TDP2 absorb | IN multimer up | TRFRET interf | IN-LEDGF confirm
O=[N+]([O-])c1cccc(/C=C/c2ccncc2)c1 | – | – | 19.4 | – | – | – | –
CC1(C(=O)Nc2ccc3nc[nH]c3c2)CCN1C(=O)C1(c2ccccc2)CCCC1 (configuration not stated) | – | – | 24.6 | – | – | – | –
COC(=O)c1ccc(CN2CCC(CO)(Cc3ccccc3Cl)CC2)cc1 | – | – | – | – | · | · | ·
O=C(Nc1nc(-c2ccccn2)cs1)C1CC1 | – | – | – | – | · | · | ·
CCN(CC#CCC(O)(c1ccccc1)C1CCCC1)C(C)C (configuration not stated) | – | – | – | – | · | · | ·
CC1(C)Cc2c(ccc3ccccc23)C(=O)N1 | – | – | – | – | · | · | ·
Cc1cc(/C=N/O)c(C)n1-c1ccc(Br)cc1 | – | – | 18 | – | – | – | –
CN(C)S(=O)(=O)c1cccc(NC(=S)N/N=C/c2ccc(O)c(O)c2O)c1 | – | – | 55.3 | – | 18.9 | – | 41.4
CCCc1cc(=O)[nH]c(SCC(=O)NC(=O)OCC)n1 | – | – | 25 | – | – | – | –
COc1ccc(N2CC(NC(=O)c3cccc4ccccc34)CC2=O)cc1OC (configuration not stated) | – | – | – | – | · | · | ·
COC(=O)C[C@@H]1CC[C@H]2[C@@H](COc3ccc(NC(=O)Nc4ccccc4C)cc3C(=O)N2C)O1 | – | – | – | – | · | · | ·
Cc1ccc(C=Nc2ccc(N(C)C)cc2)o1 | – | – | 15 | – | – | – | –
O=C(CCSCc1cccc(Cl)c1)NC1CCCC1 | – | – | 51.4 | – | – | – | –
COc1ccc(CN2C(=O)CCC2(C)c2nnnn2-c2c(C)cccc2C)cc1OC (configuration not stated) | – | – | – | – | · | · | ·
COc1ccc([C@H]2OC(=O)C[C@@H]2C(=O)N2CCN(c3ccccc3Cl)CC2)cc1OC | – | – | – | – | · | · | ·
Cc1cn([C@H]2C[C@H](O)[C@@H](CCC(=O)NCc3cccc4ccccc34)O2)c(=O)[nH]c1=O | – | – | 15 | – | – | – | –
COCc1cc(N2CCN(C(=O)OC(C)(C)C)C[C@H]2C)ccc1N1CC[C@@H](O)C1 | – | – | 14 | – | – | – | –
CN1CCN(S(=O)(=O)c2cccc(C(=O)N3CCN(c4ccccc4F)CC3)c2)CC1 | – | – | 26 | – | – | – | –
N#Cc1c(N)[nH]c(C(=O)c2ccccc2)c1-c1ccccc1Br | – | – | 32 | – | – | – | –
Cn1c(SCCc2ccc([N+](=O)[O-])cc2)nccc1=O | – | – | 60 | – | – | – | –
COC(=O)[C@]12CCCCC=C1N(Cc1cccc3ccccc13)C(=O)[C@H](CC(=O)N1CCCCC1)C2 | – | – | 82 | – | – | – | –
CCc1ccc(NC(=O)COC(=O)/C=C/c2ccco2)cc1 | 24.8 | – | 26.8 | – | – | – | –
COC(=O)C1CN(Cc2cn(Cc3ccc(F)cc3)nn2)CCS(=O)(=O)N1Cc1ccc(F)cc1 (configuration not stated) | – | – | – | – | · | · | ·
COC(=O)c1ccc2nc(-c3ccccc3)c(Cc3cccc(Cl)c3)n2c1 | – | – | – | – | · | · | ·
OC(c1ccccc1)(c1ccccc1)C1CCN(CCCOc2ccccn2)CC1 | – | – | – | – | · | · | ·
CCN1CCN(C(c2ccccc2)c2nnnn2Cc2ccc3c(c2)OCO3)CC1 (configuration not stated) | – | – | 25 | – | – | – | –
